In data set [1] the test system is Mus musculus. Description: Toxicity in topically dosed SCID mouse xenografted ectopically with human A431 cells assessed as reduction in body weight pretreated for 4 hrs via Metvix cream followed by 220 J/cm'-2 ultrasound irradiation measured on day 7 post dosing. The class given is organism-based, A-431. To be noted: in vivo, topical_or_ocular. A general note: In xenograft studies the graft and the host belong to different species.

Data set [2] has as its system A-431. As to the kind of experiment: Antitumor activity against human A431 cells ectopically xenografted in topically dosed SCID mouse assessed as tumor growth pretreated for 4 hrs via Metvix cream followed by 40 J/cm'-2 red light irradiation measured on day 7 post dosing relative to control. The class given is functional.
The test system of data set [3] is A-431. Description: Antitumor activity against human A431 cells ectopically xenografted in topically dosed SCID mouse assessed as tumor growth treated for 4 hrs via Metvix cream measured on day 7 post dosing relative to control. The class given is functional.
Data set [4] relates to Mus musculus. As to the kind of experiment: Toxicity in topically dosed SCID mouse xenografted ectopically with human A431 cells assessed as reduction in body weight pretreated for 4 hrs via Metvix cream followed by 40 J/cm'-2 red light irradiation measured on day 7 post dosing. To be noted: in vivo, topical_or_ocular. The class given is organism-based, A-431.
The subject of data set [5] is A-431. Description: Antitumor activity against human A431 cells ectopically xenografted in topically dosed SCID mouse assessed as tumor growth pretreated for 4 hrs via Metvix cream followed by 220 J/cm'-2 ultrasound irradiation measured on day 7 post dosing relative to control. The class given is functional.
Data set [6] deals with A-431. As to the kind of experiment: Cytotoxicity against human A431 cells assessed as reduction in cell viability at 1 uM preincubated for 4 hrs followed by 90 J/cm'-2 ultrasound irradiation measured after 24 hrs by MTT assay. The class given is functional, cell-based. In a few lines:
(§1)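 A431 squamous carcinoma cells were seeded and incubated with ALA (1 or 2 μM) for 4 h. They were then exposed to either red light (630 nm ± 15 nm) or ultrasound. Viability was read by MTT assay 24 h after treatment.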
In general terms: Formazan colour is commonly taken as a measure of viable cells.

Data set [7] has as its system A-431. Description: Cytotoxicity against human A431 cells assessed as reduction in cell viability at 1 uM preincubated for 4 hrs followed by 5 J/cm'-2 red light irradiation measured after 24 hrs by MTT assay. The class given is functional, cell-based. In a few lines:
as §1

For data set [8], the system named is A-431. Description: Cytotoxicity against human A431 cells assessed as reduction in cell viability at 2 uM preincubated for 4 hrs followed by 5 J/cm'-2 red light irradiation measured after 24 hrs by MTT assay relative to control. The class given is functional. The settings on record: A-431, light or radiation study. In a few lines:
as §1

The test system of data set [9] is A-431. Description: Cytotoxicity against human A431 cells assessed as reduction in cell viability at 2 uM preincubated for 4 hrs followed by 90 J/cm'-2 ultrasound irradiation measured after 24 hrs by MTT assay relative to control. The settings on record: A-431, light or radiation study. The class given is functional. In a few lines:
as §1

The nature of data set [10]: Induction of ROS generation in EtOH/H2O solution assessed as reduction in DPBF absorbance at 0.5 uM preincubated with compound followed by white light irradiation for 30 mins by UV-visible spectrometric analysis relative to control. Further details: scale not given: the % may be the effect or the level left. The class given is physicochemical. The settings on record: 0.5 h.

Data set [11] can be described thus: Cytotoxicity against mouse RIF1 cells assessed as reduction in cell viability at 0.5 uM preincubated for 3 hrs followed by 11.4 J/cm'-2 white light irradiation for 30 sec measured after 24 hrs by MTT assay relative to control. The class given is functional. The settings on record: RIF-1, light or radiation study.
Data set [12] can be described thus: Antitumor activity against mouse B16-F10-luc2 cells ectopically xenografted in nude mouse assessed as tumor growth at 100 uM pretreated with compound followed by ultrasound irradiation measured on day 4 post dosing relative to control. The class given is functional.
Data set [13] in a line: Cytotoxicity against mouse B16-F10-luc2 cells assessed as reduction in cell viability at 0.5 uM preincubated for 3 hrs followed by 11.4 J/cm'-2 white light irradiation for 30 sec measured after 24 hrs by MTT assay relative to control. The class given is functional. To be noted: B16-F10-luc2, light or radiation study.
Data set [14] concerns HeLa. Description: Cytotoxicity against human HeLa cells assessed as reduction in cell viability at 0.5 uM preincubated for 3 hrs followed by 90 J/cm'-2 ultrasound irradiation for 60 sec measured after 24 hrs by MTT assay relative to control. The class given is functional. To be noted: light or radiation study.
Data set [15] is described as follows: Cytotoxicity against mouse RIF1 cells assessed as reduction in cell viability at 0.5 uM preincubated for 3 hrs followed by 22.8 J/cm'-2 white light irradiation for 60 sec measured after 24 hrs by MTT assay relative to control. The class given is functional. To be noted: RIF-1, light or radiation study.
The nature of data set [16]: Antitumor activity against mouse B16-F10-luc2 cells ectopically xenografted in nude mouse assessed as tumor growth at 100 uM pretreated with compound followed by white light irradiation measured on day 4 post dosing relative to control. The class given is functional.
Data set [17] in a line: Cytotoxicity against mouse B16-F10-luc2 cells assessed as reduction in cell viability at 0.5 uM preincubated for 3 hrs followed by 90 J/cm'-2 ultrasound irradiation for 60 sec measured after 24 hrs by MTT assay relative to control. The class given is functional. The settings on record: B16-F10-luc2, light or radiation study.
Data set [18] can be described thus: Cytotoxicity against mouse RIF1 cells assessed as reduction in cell viability at 0.5 uM preincubated for 3 hrs followed by 45 J/cm'-2 ultrasound irradiation for 30 sec measured after 24 hrs by MTT assay relative to control. The class given is functional. To be noted: RIF-1, light or radiation study.
Data set [19] concerns HeLa. As to the kind of experiment: Cytotoxicity against human HeLa cells assessed as reduction in cell viability at 0.5 uM preincubated for 3 hrs followed by 11.4 J/cm'-2 white light irradiation for 30 sec measured after 24 hrs by MTT assay relative to control. The class given is functional. The settings on record: light or radiation study.
Data set [20] deals with HeLa. Description: Cytotoxicity against human HeLa cells assessed as reduction in cell viability at 0.5 uM preincubated for 3 hrs followed by 45 J/cm'-2 ultrasound irradiation for 30 sec measured after 24 hrs by MTT assay relative to control. The settings on record: light or radiation study. The class given is functional.
The test system of data set [21] is RIF-1. As to the kind of experiment: Cytotoxicity against mouse RIF1 cells assessed as reduction in cell viability at 0.5 uM preincubated for 3 hrs followed by ultrsound irradiation through 3.4 to 6.8 mm guinea pig skin barrier by MTT assay. The class given is functional, cell-based.
The test system of data set [22] is Mus musculus. Description: Toxicity in nude mouse xenografted ectopically with mouse B16-F10-Luc2 cells assessed as reduction in body weight at 100 uM pretreated with compound followed by white light irradiation measured up to 6 days post dosing relative to control. The class given is organism-based. The settings on record: in vivo.
Data set [23] concerns HeLa. Description: Cytotoxicity against human HeLa cells assessed as reduction in cell viability at 0.5 uM preincubated for 3 hrs followed by 22.8 J/cm'-2 white light irradiation for 60 sec measured after 24 hrs by MTT assay relative to control. The class given is functional. The settings on record: light or radiation study.
The nature of data set [24]: Antitumor activity against mouse B16-F10-luc2 cells ectopically xenografted in nude mouse assessed as tumor growth at 100 uM pretreated with compound followed by ultrasound irradiation measured up to 6 days post dosing relative to control. The class given is functional.
A short description of data set [25]: Cytotoxicity against mouse B16-F10-luc2 cells assessed as reduction in cell viability at 0.5 uM preincubated for 3 hrs followed by 45 J/cm'-2 ultrasound irradiation for 30 sec measured after 24 hrs by MTT assay relative to control. The settings on record: B16-F10-luc2, light or radiation study. The class given is functional.
In data set [26] the test system is RIF-1. As to the kind of experiment: Cytotoxicity against mouse RIF1 cells assessed as reduction in cell viability at 0.5 uM preincubated for 3 hrs followed by white light irradiation through 3.4 to 6.8 mm guinea pig skin barrier by MTT assay. The class given is functional, cell-based.
Data set [27] deals with Mus musculus. As to the kind of experiment: Toxicity in nude mouse xenografted ectopically with mouse B16-F10-Luc2 cells assessed as reduction in body weight at 100 uM pretreated with compound followed by ultrasound irradiation measured up to 6 days post dosing relative to control. The settings on record: in vivo. The class given is organism-based.
Data set [28] can be described thus: Cytotoxicity against mouse B16-F10-luc2 cells assessed as reduction in cell viability at 0.5 uM preincubated for 3 hrs followed by 22.8 J/cm'-2 white light irradiation for 60 sec measured after 24 hrs by MTT assay relative to control. The class given is functional. To be noted: B16-F10-luc2, light or radiation study.
The nature of data set [29]: Induction of ROS generation in EtOH/H2O solution assessed as reduction in DPBF absorbance at 0.5 uM preincubated with compound followed by ultrasound irradiation for 30 mins by UV-visible spectrometric analysis relative to control. The class given is physicochemical. Further details: scale not given: the % may be the effect or the level left. The settings on record: 0.5 h.

The nature of data set [30]: Cytotoxicity against mouse RIF1 cells assessed as reduction in cell viability at 0.5 uM preincubated for 3 hrs followed by 90 J/cm'-2 ultrasound irradiation for 60 sec measured after 24 hrs by MTT assay relative to control. The class given is functional. The settings on record: RIF-1, light or radiation study.

The source made the active and inactive calls. No cut-off for these calls is given here.

For `COC(=O)CCC(=O)CN` [METHYL AMINOLEVULINATE], the Activity entry is recorded as “Non-toxic” in the data set with Mus musculus [1]; 22% in the data set on A-431 [2]; 90% in the data set on A-431 [3]; “Non-toxic” in the data set with Mus musculus [4]; 11% in the data set on A-431 [5].
Take `NCC(=O)CCC(=O)O` [AMINOLEVULINIC ACID]: the inhibition result in the data set on A-431 [6] and in the data set with A-431 [7] was “Active” throughout. Moreover, the inhibition at 2 µM amounted to 43% in the data set with A-431 [8] and 31% in the data set with A-431 [9].
With `O=C([O-])c1c(Cl)c(Cl)c(Cl)c(Cl)c1-c1c2cc(I)c(=O)c(I)c-2oc2c(I)c([O-])c(I)cc12.[Na+].[Na+]` [ROSE BENGAL SODIUM], the Activity entry in data set [10] is “Active”; in [12] it was 120%; in data set [16] it was 400%; in the data set on Mus musculus [22], “Non-toxic”; in data set [24] it was 400%; in the data set on Mus musculus [27], “Non-toxic”. The result in data set [29] was Active. Besides, the inhibition at 0.5 µM in [11] was found to be 50%; in data set [13], 7%; in the data set with HeLa [14], 50%; in data set [15], 50%; in data set [17] it was 40%; in data set [18] it was 50%. Further, the inhibition at 0.5 µM in the data set with HeLa [19] stood at 50%; in the data set on HeLa [20] it was 50%; with HeLa [23] it was 50%; in data set [25] it was 25%; in data set [28], 18%; in data set [30], 50%. The inhibition entry in the data set on RIF-1 [21] is “Active”. Moreover, the inhibition entry with RIF-1 [26] is “inactive”.
Turning to `C=CC1=C(C)c2cc3[nH]c(cc4nc(cc5[nH]c(cc1n2)c(C)c5CCC(=O)O)C(CCC(=O)O)=C4C)c(C)c3C=C` [PROTOPORPHYRIN], the values for the Activity in data set [10] and in data set [29] were 60% and 17%, respectively.

By inhibition is commonly meant how much of the control response was suppressed.

The values above are taken from ChEMBL document CHEMBL3808313, “Comparing the efficacy of photodynamic and sonodynamic therapy in non-melanoma and melanoma skin cancer” (Bioorg Med Chem, 2016).
